Data taken from article PMC9990178 (Cell Chemical Biology, 2023).

What was measured:
Smad3 phosphorylation [1] = test: N protein-induced Smad3 phosphorylation/activation in HFL-1 cells; format: cell-based, human
Smad3 = Smad3 (Homo sapiens, UniProt P84022); test: ITC assay, RMY-205 binding to Smad3
Outline: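 Isothermal titration calorimetry. Sample cell loaded with GST-Smad3 at 20 µM; injector loaded with test compound at 0.2 mM. Compound titrated stepwise into the Smad3 solution, with PBS as control. Heat changes analyzed to derive binding.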

MH1 domain of Smad3 = MH1 domain of Smad3 (Homo sapiens, UniProt P84022); test: ITC assay, binding to MH1 domain of Smad3
Chain of MH1 domain of Smad3 (P84022 10-136 limits assumed): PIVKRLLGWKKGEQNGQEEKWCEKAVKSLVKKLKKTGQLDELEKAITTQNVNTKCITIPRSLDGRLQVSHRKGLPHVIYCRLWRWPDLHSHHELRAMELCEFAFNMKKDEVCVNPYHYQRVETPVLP

Smad2 = Smad2 (Homo sapiens, UniProt Q15796); test: ITC assay, binding to Smad2; details: GST-tagged protein
Chain of Smad2 (Q15796 whole entry): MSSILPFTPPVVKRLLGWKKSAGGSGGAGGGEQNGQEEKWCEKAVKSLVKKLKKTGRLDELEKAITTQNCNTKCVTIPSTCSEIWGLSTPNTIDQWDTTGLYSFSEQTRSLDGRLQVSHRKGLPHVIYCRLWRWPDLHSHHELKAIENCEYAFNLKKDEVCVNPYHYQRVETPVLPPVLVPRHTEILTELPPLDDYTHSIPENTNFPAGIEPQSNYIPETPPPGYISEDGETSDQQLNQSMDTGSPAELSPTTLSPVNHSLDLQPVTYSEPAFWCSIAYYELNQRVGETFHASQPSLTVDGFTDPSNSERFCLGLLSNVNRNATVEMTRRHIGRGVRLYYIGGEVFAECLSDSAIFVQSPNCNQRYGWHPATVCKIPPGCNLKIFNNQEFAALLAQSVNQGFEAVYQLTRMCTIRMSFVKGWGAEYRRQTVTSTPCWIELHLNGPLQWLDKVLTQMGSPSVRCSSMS

TβRI = TβRI (Homo sapiens, UniProt P36897); test: ITC assay, binding to TβRI; details: GST-tagged protein
Chain of TβRI (P36897 34-503): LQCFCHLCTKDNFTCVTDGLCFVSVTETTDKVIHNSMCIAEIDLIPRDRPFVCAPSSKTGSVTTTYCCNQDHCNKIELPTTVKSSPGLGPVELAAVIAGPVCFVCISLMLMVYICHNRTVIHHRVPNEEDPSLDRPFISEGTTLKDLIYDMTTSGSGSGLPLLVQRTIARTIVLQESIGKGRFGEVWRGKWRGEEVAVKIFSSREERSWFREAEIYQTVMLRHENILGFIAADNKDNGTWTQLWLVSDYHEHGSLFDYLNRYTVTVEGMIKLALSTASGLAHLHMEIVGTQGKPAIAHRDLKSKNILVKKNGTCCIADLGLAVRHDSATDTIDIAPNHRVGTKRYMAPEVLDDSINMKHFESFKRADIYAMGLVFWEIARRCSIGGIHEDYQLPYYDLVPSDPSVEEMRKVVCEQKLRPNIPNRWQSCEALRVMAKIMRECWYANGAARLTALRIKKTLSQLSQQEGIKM

α-SMA = test: N protein-induced α-SMA/COL1A1 expression; format: cell-based, human
Outline: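 HFL-1 cells transfected with N protein plasmid, then exposed to test compounds (10 µM for derivative comparison; otherwise varied times and doses). α-SMA and COL1A1 measured by western blot, normalized to tubulin. For collagen secretion, culture medium concentrated, held 16 h at 4°C and centrifuged; pellet dissolved in 0.05 M acetic acid, stained with Sirius red, washed, extracted, and read at 530 nm.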

[2] = system: CAGA luciferase reporter gene (a Smad3/4-dependent reporter); test: CAGA luciferase reporter; format: cell-based, human; details: 20 μM, Smad3-dependent manner
Outline: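 Cells co-transfected with a CAGA luciferase reporter (Smad3/4-dependent), a β-galactosidase expression vector and other plasmids, including N protein. Lysed 24 h after transfection; luciferase and β-gal activities measured. Luciferase activity normalized to β-gal to correct for transfection efficiency.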

[3] = Pharmacokinetic analysis in ICR mice; format: in vivo; details: male, mouse, plasma
Outline: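 Male ICR mice (8 weeks) received a single dose of test compound: 2 mg/kg i.v., or 10 mg/kg i.p. or by oral gavage. Blood sampled at 5, 15 and 30 min and at 1, 2, 4, 8 and 24 h. Plasma obtained by centrifugation at 1,500g for 10 min, and compound content in plasma assayed.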

Smad2 phosphorylation = test: N protein-induced Smad2 phosphorylation in HFL-1 cells; format: cell-based, human; details: 20 μM, 36 h
Outline: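 HFL-1 cells transfected overnight with N protein plasmid, then exposed to test compound for 36 h (20 µM unless specified). Lysates boiled 10 min in SDS buffer, run on SDS-PAGE, transferred to PVDF and immunoblotted with ECL detection. p-Smad2 and p-Smad3 band intensities normalized to tubulin.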

TGF-β/Smad signaling = test: TGF-β-induced Smad3 phosphorylation and α-SMA/COL1A1 expression in cell lines; format: cell-based, human; details: 36 h
Smad3 phosphorylation [4] = test: Nocodazole-induced Smad3 phosphorylation; format: cell-based, human; details: HFL-1, LX-2, and AC-16 cells; nocodazole 100 ng/mL, 12 h
TβRI-Smad2 interaction = TβRI-Smad2 interaction (Homo sapiens, UniProt Q15796); test: Co-IP, N protein-induced TβRI-Smad2 interaction; format: cell-based; details: coIP
Chain of TβRI-Smad2 interaction (Q15796 2-467 limits assumed): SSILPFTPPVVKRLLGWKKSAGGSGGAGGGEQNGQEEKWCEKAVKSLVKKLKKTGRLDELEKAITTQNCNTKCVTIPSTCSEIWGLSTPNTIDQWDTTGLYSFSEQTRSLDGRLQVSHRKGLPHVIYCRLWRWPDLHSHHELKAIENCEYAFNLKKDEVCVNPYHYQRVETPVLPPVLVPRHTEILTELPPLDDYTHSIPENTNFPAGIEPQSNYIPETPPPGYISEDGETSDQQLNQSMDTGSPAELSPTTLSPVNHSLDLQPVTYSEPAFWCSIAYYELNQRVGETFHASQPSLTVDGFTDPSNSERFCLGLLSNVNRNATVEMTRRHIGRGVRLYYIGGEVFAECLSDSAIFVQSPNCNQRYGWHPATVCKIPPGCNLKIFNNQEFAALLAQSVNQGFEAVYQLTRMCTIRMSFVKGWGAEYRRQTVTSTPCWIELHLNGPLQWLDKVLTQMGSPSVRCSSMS
Outline: (§1)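 HFL-1 cells transfected with an N protein plasmid using ViaFect. Lysates incubated 3 h with primary antibody plus protein G-Sepharose beads. Beads washed three times with NP-40 lysis buffer. Immunoprecipitates boiled in SDS loading buffer, resolved by SDS-PAGE, transferred to PVDF and probed; bands detected by enhanced chemiluminescence.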

[5] = system: N protein-TβRI, TβRI-TβRII, TβRI-FKBP12 interactions; test: Co-IP, interactions N protein-TβRI, TβRI-TβRII, TβRI-FKBP12; format: cell-based, human; details: HFL-1 cells
Outline: as §1

TβRI polymerization = TβRI polymerization (Homo sapiens, UniProt P36897); test: Crosslinking assay, N protein-induced TβRI polymerization; format: cell-based; details: HFL-1 cells, 24 h
Chain of TβRI polymerization (P36897 34-503): as the sequence (P36897 34-503) above

MH1-MH2 interaction = MH1-MH2 interaction (Homo sapiens, UniProt P84022); test: coIP and GST pull-down, MH1-MH2 interaction of Smad3; format: biochemical; details: coIP assay, GST pull-down assay
Chain of MH1-MH2 interaction (P84022 10-136 limits assumed): as the sequence (P84022 10-136 limits assumed) above
Chain of MH1-MH2 interaction (P84022 232-425 partner limits assumed): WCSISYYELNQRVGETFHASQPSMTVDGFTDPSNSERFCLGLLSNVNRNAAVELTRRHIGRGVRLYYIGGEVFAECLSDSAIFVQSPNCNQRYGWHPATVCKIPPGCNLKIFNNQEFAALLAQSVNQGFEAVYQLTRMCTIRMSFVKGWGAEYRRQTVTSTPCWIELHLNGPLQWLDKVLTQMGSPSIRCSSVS
Outline: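 GST-tagged proteins expressed in E. coli BL21 and purified on glutathione-sepharose; His-tagged proteins purified on Ni-NTA. GST or GST-fusion bound to glutathione beads in PBS for 1 h at 4°C, washed with PBS, then with modified NP-40 buffer. CoIP: lysates incubated 3 h with antibody plus protein G-Sepharose, washed, and immunoblotted.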

[6] = system: Smad2/3 nuclear translocation; test: Smad2/3 nuclear translocation in HFL-1 cells; format: cell-based, human; details: 24 h
Outline: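 HFL-1 cells expressing N protein treated with test compound for 24 h. Fixed in 4% formaldehyde and blocked in PBS with 3% BSA and 0.2% Triton X-100. Primary antibody overnight at 4°C; secondary antibody 1 h at room temperature in the dark; nuclei stained with DAPI for 10 min. Smad2/3 localization imaged by confocal microscopy.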

[7] = system: IL6, IL8, CCL2, CXCL10 mRNA; test: qRT-PCR of N protein-induced cytokine mRNA in HFL-1 cells; format: cell-based, human; details: 20 μM
[8] = system: Smad3 binding to promoters; test: ChIP assay, Smad3 binding to cytokine gene promoters in HFL-1 cells; format: cell-based, human; details: ChIP analysis
Outline: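 HFL-1 cells crosslinked with 1% formaldehyde for 10 min at room temperature, washed in ice-cold PBS, and lysed in SDS lysis buffer (1% SDS, 10 mM EDTA, 50 mM Tris pH 8.1) with protease inhibitors. Chromatin sonicated to 500–1000 bp, then incubated overnight at 4°C with antibody or rabbit IgG. Complexes pulled down on protein G-Sepharose, washed, eluted, crosslinks reversed, proteinase K-treated.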

[9] = system: THP1 macrophages and differentiated HL60 neutrophils; test: Transwell chemotaxis assay, recruitment by N protein-expressing HFL-1 cells; format: cell-based, human; details: 20 μM
Outline: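 HFL-1 cells in 24-well plates transfected with plasmids for 12 h, then switched to serum-free Ham's F12 for a further 24 h. THP-1 macrophages seeded in the upper transwell chamber and incubated 16 h. Non-migrated cells removed with a swab; migrated cells stained with crystal violet.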

[10] = system: primary mouse pulmonary fibroblasts; format: cell-based; details: 20 μM, 36 h
Outline: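 Primary pulmonary fibroblasts grown out from minced mouse lung (1 mm³ explants) in DMEM with 10% FBS; medium changed every 2 days, passaged with trypsin after one week. Cells transfected with N protein plasmid, then treated with test compound at 20 µM for 36 h. α-SMA and COL1A1 measured by western blot, normalized to tubulin.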

[11] = system: primary bone marrow-derived macrophages (BMDMs) and primary neutrophils; format: cell-based; details: mouse primary lung fibroblasts expressing N protein, 20 μM
Outline: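 BMDMs: mouse tibial marrow flushed, red cells lysed, filtered at 40 µm, cultured 8 days in DMEM with 25% L929-conditioned medium. Neutrophils: isolated from marrow on a Percoll gradient (52/64/72%) at 1,545 g for 30 min at room temperature; 64/72% interface collected. Migration of both cell types toward N protein-expressing primary lung fibroblasts assessed.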

[12] = system: N protein-induced pulmonary fibrosis; test: N protein; format: in vivo, C57BL/6J mice; details: 10 mg/kg weekly for 30 days
Outline: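 Male C57BL/6J mice (8 weeks) given N protein-expressing AAV or control AAV intranasally in 50 µL PBS. From day 4, test compound 10 mg/kg in saline given i.p. weekly. Sacrificed at day 30; n = 6 per group. Lung Smad3 phosphorylation assessed by western blot.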

[13] = system: Adriamycin-induced renal fibrosis; test: Adriamycin-induced renal fibrosis mouse model; format: in vivo, C57BL/6J mice; details: 3 mg/kg intraperitoneally daily, 7 days
[14] = Body and organ weight, behavior during RMY-205 administration; format: in vivo, mice
TβRI phosphorylation = test: N protein-induced TβRI phosphorylation in HFL-1 cells; format: cell-based, human; details: 10 μM, 24 h

Chain of Smad3 (P84022 whole entry): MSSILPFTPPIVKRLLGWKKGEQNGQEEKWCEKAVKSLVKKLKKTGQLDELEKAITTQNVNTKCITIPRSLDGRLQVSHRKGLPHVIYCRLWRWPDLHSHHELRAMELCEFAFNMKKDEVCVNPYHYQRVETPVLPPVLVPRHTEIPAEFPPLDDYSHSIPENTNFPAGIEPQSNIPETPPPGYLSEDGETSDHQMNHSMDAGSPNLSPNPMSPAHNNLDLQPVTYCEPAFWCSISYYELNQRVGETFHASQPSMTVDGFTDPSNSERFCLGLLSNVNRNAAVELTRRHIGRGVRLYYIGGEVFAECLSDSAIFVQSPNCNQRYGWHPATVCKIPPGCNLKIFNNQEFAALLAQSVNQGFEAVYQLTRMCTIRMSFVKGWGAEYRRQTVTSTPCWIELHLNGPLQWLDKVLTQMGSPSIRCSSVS

SMILES: COc1cc2c(cc1OC)CN(C(=O)/C=C/c1c(-c3ccccc3)n(C)c3ncccc13)CC2 [(E)-SIS3]
- N protein-induced Smad3 activation (Smad3 phosphorylation [1]; 3 μM, 36 h): no inhibitory effect

SMILES: O=c1c(O)c(N2CCN(Cc3ccc(Br)cc3F)CC2)oc2ccccc12 [RMY-205, 2-(4-(4-bromo-2-fluorobenzyl)piperazin-1-yl)-3-hydroxy-4H-chromen-4-one]
- Kd (Smad3): 8 µM
- Kd (MH1 domain of Smad3): 13.3 µM
- binding to Smad2 (Smad2): not to either Smad2 or TβRI
- binding to TβRI (TβRI): not to either Smad2 or TβRI
- N protein-induced α-SMA and COL1A1 expression levels and collagen secretion (α-SMA; HFL-1 cells, time- and dose-dependent manner): downregulate
- α-SMA inhibition ratio (%) (α-SMA; N-protein transfected HFL-1 cells, 10 μM, 24 h): 50.9 ± 14.0%
- N protein-induced transactivation activity of Smad [2]: inhibited
- AUC ([3]; ip, 10 mg/kg): 2130 ng·h/mL
- AUC(0-inf) ([3]; ip, 10 mg/kg): 2130 ng·h/mL
- Cmax ([3]; ip, 10 mg/kg): 1820 ng/mL
- Tmax ([3]; ip, 10 mg/kg): 11.4 min
- bioavailability ([3]; ip, 10 mg/kg): 42.8%
- half-life ([3]; ip, 10 mg/kg): 496 min
- AUC ([3]; iv, 2 mg/kg): 995 ng·h/mL
- AUC(0-inf) ([3]; iv, 2 mg/kg): 995 ng·h/mL
- Vd ([3]; iv, 2 mg/kg): 3 L/kg
- clearance ([3]; iv, 2 mg/kg): 34 mL/min/kg
- half-life ([3]; iv, 2 mg/kg): 119 min
- AUC ([3]; po, 10 mg/kg): 1870 ng·h/mL
- AUC(0-inf) ([3]; po, 10 mg/kg): 1870 ng·h/mL
- Cmax ([3]; po, 10 mg/kg): 1040 ng/mL
- Tmax ([3]; po, 10 mg/kg): 19.8 min
- bioavailability ([3]; po, 10 mg/kg): 37.6%
- half-life ([3]; po, 10 mg/kg): 153 min
- N protein-induced phosphorylation of Smad3 (Smad3 phosphorylation [1]; 20 μM, 36 h): inhibition
- N protein-induced phosphorylation of Smad2 (Smad2 phosphorylation): not of Smad2
- TGF-β-induced Smad3 phosphorylation and α-SMA and COL1A1 expression (TGF-β/Smad signaling; HFL-1, AC16, LX-2 and human primary dermal cells, TGF-β 2 ng/mL): effectively inhibited
- inhibition of TGF-β-induced Smad3 phosphorylation and α-SMA expression, compared with (E)-SIS3 (TGF-β/Smad signaling; HFL-1 cells, (E)-SIS3 3 μM): comparable with that by (E)-SIS3
- nocodazole-induced Smad3 phosphorylation (Smad3 phosphorylation [4]): inhibited
- N protein-induced TβRI interaction with Smad2 (TβRI-Smad2 interaction): not with Smad2
- interactions between N protein and TβRI, TβRI and TβRII, or TβRI and FKBP12 [5]: did not interfere
- N protein-induced TβRI polymerization (TβRI polymerization; 20 μM): not influenced
- interaction between MH1 and MH2 domains (MH1-MH2 interaction): substantially enhance
- N protein-induced Smad2/3 nuclear translocation ([6]; 20 μM): blocked
- N protein-induced mRNA expression of IL6, IL8, CCL2, and CXCL10 [7]: downregulated
- Smad3 binding to the promoters of genes of cytokines [8]: inhibited
- recruiting THP1 macrophages and differentiated HL60 neutrophils by N protein [9]: attenuation
- N protein-elevated mRNA of CCL2, CXCL10, and IL-6 expression and their release levels [10]: suppression
- N protein-induced α-SMA and COL1A1 expression [10]: significantly inhibited
- recruitment of primary BMDMs and primary neutrophils [11]: abolished
- N protein-induced phosphorylation of Smad3 in lung [12]: suppression
- N protein-induced secretion of CCL2, CXCL10, and IL-6 in bronchoalveolar lavage fluid [12]: suppression
- N protein-promoted infiltration of macrophages and neutrophils in the lung tissue [12]: markedly attenuated
- alveolar septal thickening, α-SMA expression and collagen deposition ([12]; intraperitoneally): alleviated alveolar septal thickening and decreased α-SMA expression and collagen deposition
- renal fibrosis, Smad3 phosphorylation and COL1A1 expression induced by Adriamycin [13]: effectively alleviate
- weight of the mice and of various organs (heart, liver, spleen, lungs, kidneys) ([14]; 10 mg/kg for 30 days): not significantly changed
- behavior, weight of the body or various organs ([14]; during administration of RMY-205): no abnormal behavior or weight loss

SMILES: Cc1cccc(-c2[nH]c(C(C)(C)C)nc2-c2ccc3c(c2)OCO3)n1 [SB505124, reference compound]
- N protein-induced expression of α-SMA and COL1A1 (α-SMA; HFL-1 cells, 10 μM, 24 h): failed to elevate
- N protein-induced Smad phosphorylation, nuclear translocation, and transactivation activity (Smad3 phosphorylation [1]; 10 μM, 24 h): lost its ability to induce
- N protein-induced TβRI polymerization (TβRI polymerization; 10 μM): could not prevent
- Smad2/3 localization in the presence of N protein ([6]; 10 μM): remain in the cytosol
- N protein-induced TβRI phosphorylation (TβRI phosphorylation): could block
